# Sampled rows, rich in hits. Any-hit rate of the full collection: about 3.5%.
# MrgX1 agonist = agonists of human MrgX1 receptor; Q96LB2; MrgX1-HEK293 cells, Fluo-4 calcium fluorescence, agonist mode; active compounds read high; B-score at 10 µM; actives 0.44% (n = 310,000); AID 588627;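 active means calcium response B-score plate-corrected fluorescence ratio at least 3 library SD, with starting fluorescence B-score inside 5 SD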
# Target sequence (Q96LB2 whole entry, looked up): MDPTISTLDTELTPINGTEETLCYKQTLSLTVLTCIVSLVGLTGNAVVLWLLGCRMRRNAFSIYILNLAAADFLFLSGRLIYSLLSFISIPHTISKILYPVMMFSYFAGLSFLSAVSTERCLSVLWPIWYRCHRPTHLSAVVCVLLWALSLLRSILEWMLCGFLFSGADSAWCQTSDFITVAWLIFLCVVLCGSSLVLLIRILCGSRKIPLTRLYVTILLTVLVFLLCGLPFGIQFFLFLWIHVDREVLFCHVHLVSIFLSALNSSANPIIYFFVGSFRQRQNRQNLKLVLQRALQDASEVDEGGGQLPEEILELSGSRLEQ
#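 Material: HEK293 cells stably expressing human MrgX1 receptor | Quantity: 15,000 cells per well | Times: Cells plated overnight, dye loaded 0.5 h 37 °C, 0.5 h room temperature | Measured by: Kinetic Fluo-4 NW fluorescence of intracellular calcium | Control set: Positive and negative controls per plate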
# RGS4 block = human RGS4 inhibition; P49798; HEK293 M3R/RGS4 inducible, Fluo-4 calcium flux; active compounds read high; triggered by carbachol at its EC20; B-score at 10 µM; actives 0.45% (n = 310,000); AID 463165;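 active means B-score, a plate-corrected calcium signal, over three deviations above library mean, with baseline fluorescence within five deviations of library mean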;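 further: RGS4 expression induced by doxycycline in cells with stable M3 receptor; B-score is computed from the integrated fluorescence ratio over baseline after carbachol; higher B-score means a larger calcium signal and so more RGS4 inhibition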
# Target sequence (P49798 whole entry, looked up): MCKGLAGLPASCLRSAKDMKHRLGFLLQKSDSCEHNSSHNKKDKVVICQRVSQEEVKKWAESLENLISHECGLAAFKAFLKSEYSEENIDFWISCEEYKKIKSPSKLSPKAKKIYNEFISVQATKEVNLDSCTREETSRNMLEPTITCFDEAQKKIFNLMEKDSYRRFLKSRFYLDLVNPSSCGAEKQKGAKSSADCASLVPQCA
# MrgX1 antag = blocks BAM8-22 activation of human MrgX1 receptor | Q96LB2 | MRGX1-HEK293 calcium flux, Fluo-4, BAM8-22 antagonism; active compounds read low | B-score at 10 µM | actives 1.3% (n = 310,000);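 active means calcium-response B-score plate-corrected more than 3 library SD below zero, starting fluorescence within 5 deviations, no agonist response on first addition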;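 further: peak minus trough fluorescence over baseline after final BAM8-22 challenge near maximal dose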
# RGS4 pot = potentiators or activators of RGS4; HEK293 M3R/inducible RGS4, carbachol calcium flux Fluo4; active compounds read low; B-score at 10 µM; actives 0.92% (n = 310,000);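 active means B-score of the integrated calcium signal more than 4 SD below the library mean, with starting fluorescence not abnormally high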;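 further: negative B-score means reduced calcium response which marks RGS4 activation or potentiation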
#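 Assay system: Inducible-RGS4 HEK293 cells carrying M3 receptor | Schedule: Compound preincubation 20 min at room temperature before agonist | Signal: Kinetic calcium fluorescence imaging with Fluo4-AM dye, 2 µM | Read-out basis: B score from integrated fluorescence ratio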
# MrgX1 PAM = allosterically activates human MrgX1 receptor signaling; B-score at 10 µM; Q96LB2; MrgX1-HEK293, Fluo-4 calcium flux, FDSS; active compounds read high; actives 0.63% (n = 310,000);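 active means plate-corrected calcium response at least 3 library SD above typical, normal starting fluorescence, not activating the receptor alone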;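 further: compound read alongside a low EC10 to EC30 dose of BAM8-22 agonist; peak minus trough fluorescence over baseline measured at the second addition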
# MrgX1 allo conf = human MrgX1 positive allosteric modulation, re-confirmation; shares compounds with MrgX1 PAM; MrgX1-HEK293, Fluo-4 calcium fluorescence, FDSS; activation (ratio percentage), % at 10 µM; actives 13% (n = 1,200);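 active means ratio at least 3 SD above the weak peptide control, stable starting fluorescence, no direct agonism earlier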;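 further: compound followed by low BAM8-22 agonist challenge near EC20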
# MrgX1 ant reconf = confirmation of human MrgX1 receptor antagonists; actives 19% (n = 2,300); MrgX1-HEK293, BAM8-22 calcium flux, Fluo-4; active compounds read low; remaining BAM8-22 calcium response % of control (active compounds read low), % at 10 µM; shares compounds with MrgX1 antag;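 active means remaining agonist calcium response no higher than 100% minus 3 SD of agonist-only control wells, with starting fluorescence near control levels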;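 further: agonist BAM8-22 given at a near maximal EC90 to ECmax level; peak minus minimum fluorescence divided by baseline after agonist addition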
# HEK293 Ca flux = counter-screen for MrgX1 antagonists: effect in parental HEK293 cells; shares compounds with MrgX1 antag; Fluo-4 calcium fluorescence, FDSS; fluorescence ratio F(max-min)/F0 at 10 µM; actives 2% (n = 4,000); AID 624111;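 active means duplicate-averaged calcium fluorescence ratio at least three times the standard deviation of buffer wells, a nonspecific response in parental cells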
# HEK293 Ca counter = activity in parental HEK293 cells without MrgX1; shares compounds with MrgX1 antag; actives 0.4% (n = 4,000); fluorescence ratio F(max-min)/F0 at 10 µM; parental HEK293 calcium flux, Fluo-4 fluorescence ratio; active compounds read high;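 active means calcium fluorescence ratio, averaged over duplicates, at least 3 SD of the buffer-well ratio, meaning a nonspecific response in receptor-free cells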;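 further: untransfected parental HEK293 lacking MrgX1 used as counterscreen for MrgX1 allosteric activators; fluorescence change taken during the second addition on a kinetic imager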
# HEK293 Ca cntr2 = counter-screen for MrgX1 activators: effect in parental HEK293 cells | actives 8.7% (n = 4,000) | shares compounds with MrgX1 antag | Fluo-4 calcium fluorescence (FDSS); active compounds read high | fluorescence ratio F(max-min)/F0 at 10 µM | AID 624115;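 active means calcium fluorescence ratio at least three times the spread of buffer wells, meaning a non-specific response in parental cells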
# Numbers stand for hits; – = inactive; · = no result shown.
SMILES,MrgX1 agonist,RGS4 block,MrgX1 antag,RGS4 pot,MrgX1 PAM,MrgX1 allo conf,HEK293 Ca flux,HEK293 Ca counter,HEK293 Ca cntr2,others
Cc1ccc(S(=O)(=O)N2CCN(C(=O)C3=COCCO3)CC2)cc1C,–,–,–,–,–,·,·,·,·,
Cc1ccc(C)c(N2N=C(C(=O)N(CC(C)C)c3c(N)n(Cc4ccccc4)c(=O)[nH]c3=O)CCC2=O)c1,–,–,–,–,–,·,·,·,·,
CS(=O)(=O)c1ccc2nc(NC(=O)C3COc4ccccc4O3)sc2c1 (stereo not drawn),–,–,–,–,6.6,–,–,–,–,
CCCOc1ccc(-c2c(C(=O)N/N=C(\C)c3ccncc3)nnn2-c2nonc2N)cc1,–,–,–,–,–,·,·,·,·,
O=C(NCCN1CCC(Cc2ccccc2)CC1)C1CCN(S(=O)(=O)N2CCC3(CC2)OCCO3)CC1,–,–,–,–,–,·,·,·,·,
Cc1cc(C(=O)CCl)c(C)n1Cc1ccco1,–,–,–,–,7.02,–,–,–,–,
O=S(=O)(Cc1nnnn1-c1ccccc1)c1ccc(Cl)cc1,–,–,–,–,–,·,·,·,·,
CCN(Cc1ccccc1)CC(O)COC(c1ccc(OC)cc1)c1ccc(OC)cc1 (stereo not drawn),–,–,–,–,–,·,·,·,·,
CCCN1CCC(NC(=O)Cc2ccccc2C)CC1,–,–,–,–,–,·,·,·,·,
COc1c(Cl)cccc1-c1cn2ccc(C)cc2n1,–,–,–,–,15,–,–,–,–,
COc1ccc(-c2csc(NC(=O)Cc3cc(OC)c(OC)c(OC)c3)n2)cc1OC,–,–,–,–,–,·,·,·,·,
CCN1CCN(C(=O)C2CC(=O)N(c3ccc(Cl)cc3)C2)CC1 (stereo not drawn),–,–,–,–,–,·,·,·,·,
CCC1Oc2ccccc2N(CC(=O)NC2CC2)C1=O (stereo not drawn),–,–,–,–,–,·,·,·,·,
Cc1oc(-c2ccccc2F)nc1CS(=O)CC(=O)NC1CCCCC1 (stereo not drawn),–,–,–,–,–,·,·,·,·,
COc1ccc(-c2csc(NC(=O)CS(=O)(=O)c3ccccc3)n2)cc1,–,–,–,–,12,6.8%,–,–,–,
CC1=CSC2=NC(=O)/C(=C\c3cccn3-c3ccc([N+](=O)[O-])cc3)C(=N)N12,–,–,–,–,25.9,23.7%,–,–,–,
OC[C@H]1O[C@@H](n2cnc3c(Nc4ccccc4)ncnc32)[C@H](O)[C@@H]1O,–,–,–,–,7.07,–,–,–,–,
CN(C(=O)COC(=O)CNC(=O)c1sc2ccccc2c1Cl)c1ccccc1,–,–,–,–,–,·,·,·,·,
CCc1nc(N2CCN(S(C)(=O)=O)CC2)c2c3c(sc2n1)CCCC3,–,–,–,–,7.3,–,–,–,–,
NCCCC[C@@H](C(=O)NCCCCCCCCCCC(=O)N1CCNCC1)n1cc(CCCC(=O)O)nn1,–,·,–,·,–,·,·,·,·,
COc1ccc(C(=O)C2CCCN(Cc3ccc(C#CCCO)cc3)C2)cc1F (stereo not drawn),–,–,–,–,–,·,·,·,·,
O=C(Nc1nc(-c2ccccc2)ns1)c1cccs1,–,–,–,–,7.5,2.7%,–,–,–,
Nc1nc(Br)c2c(F)cccc2c1-c1ccc(Cl)cc1,–,–,–,–,8.28,–,–,–,–,
CCOC(=O)CSc1nc(Nc2ccc3c(c2)OCO3)c2ccccc2n1,–,–,–,–,–,·,·,·,·,
COC(=O)c1sc(NC(=O)C(C)C)c(C(=O)OC)c1C,–,–,–,–,–,·,·,·,·,
SMILES,MrgX1 agonist,RGS4 block,MrgX1 antag,RGS4 pot,MrgX1 PAM,MrgX1 allo conf,HEK293 Ca flux,HEK293 Ca counter,HEK293 Ca cntr2,others
Clc1ccc(-c2cc3ccccc3nc2N2CCOCC2)cc1,–,–,–,–,11,–,–,–,–,
COC(=O)c1ccc(NC(=O)CS(=O)(=O)c2ccccc2)cc1,–,–,–,–,–,·,·,·,·,
CCC(=O)Nc1ccc(S(=O)(=O)N2CCOCC2)cc1,–,–,–,–,–,·,·,·,·,
COc1cccc(OC)c1C(=O)NC(=S)NNC(=O)[C@H]1C[C@@H]1c1ccccc1,–,–,–,–,–,·,·,·,·,
CCNS(=O)(=O)c1ccc(CCC(=O)N2CCCC2)cc1,–,–,–,–,–,·,·,·,·,
CCn1c(Cc2cccs2)nnc1SCC(=O)NC1CC1,–,–,–,–,–,·,·,·,·,
O=C(Nc1ccc(S(=O)(=O)N2CCOCC2)cc1)C1CC1,–,–,–,–,15,–,–,–,–,
CC(C)(C)Nc1ncnc2c1cnn2-c1ccccc1,–,–,–,–,7.7,–,–,–,–,
O=C(NCc1ccccc1F)C1CCCN1S(=O)(=O)c1ccc(Cl)cc1 (stereo not drawn),–,–,–,–,–,·,·,·,·,
O=C(Nc1cccc(S(=O)(=O)N2CCCC2)c1)c1ccc2c(=O)n3c(nc2c1)CCCCC3,–,–,–,–,–,·,·,·,·,
CC(NC(=O)Nc1ccc(Br)cc1)C(C)(C)C (stereo not drawn),–,–,–,–,7.83,–,–,–,–,
Nc1cc(Cl)ccc1Oc1ccccc1,–,–,–,–,20,–,–,–,–,
O=C(CSc1nc2ccccc2[nH]1)NCc1ccc(F)cc1,–,–,–,–,9.5,–,–,–,–,
COCCNC(=O)CN(C(=O)CCC(=O)Nc1nccs1)c1ccc2c(c1)OCO2,–,–,–,–,33,–,–,–,–,
O=C(Nc1ccccc1)Nc1ccc(Cl)c(S(=O)(=O)N2CCOCC2)c1,–,–,-8.1,–,7.7,–,–,–,–,MrgX1 ant reconf=–
O=C(COC(=O)c1ccc(O)cc1)Nc1cccc(S(=O)(=O)N2CCCCC2)c1,–,–,–,–,–,·,·,·,·,
Cc1cccc(NC(=O)CCCNC(=O)c2ccc(Cl)cc2)n1,–,–,–,–,–,·,·,·,·,
Cc1ccc2c(c1)NC(=O)C(CC(=O)O)O2 (stereo not drawn),–,–,–,–,8.1,–,–,–,–,
O=C(CNCC1CCCO1)Nc1ccccc1N1CCCCCC1 (stereo not drawn),–,–,–,–,6.9,–,–,–,–,
CCOc1ccccc1NC(=O)CN(c1ccc(C)cc1)S(=O)(=O)c1c(C)n[nH]c1C,–,–,–,–,–,·,·,·,·,

# High-throughput results deposited in PubChem BioAssay by Johns Hopkins Ion Channel Center.
